Converted amounts (≈) assume the structure as drawn.

IC50 and IC data for 13 compounds are collected here from ChEMBL document CHEMBL1155114, “Kadcoccilactones A-J, triterpenoids from Kadsura coccinea” (J Nat Prod, 2008).

Assay [1] has as its system K562. Kind of assay: Cytotoxicity against human K562 cells after 72 hrs by MTT assay. Format: functional, cell-based. The following applies: K562, 72 h. An outline of the steps:
(§1)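 Human tumor cells seeded in 96-well plates 24 h before treatment, then exposed continuously to a range of compound concentrations for 72 h. Inhibition of cell proliferation read by SRB or MTT staining as named in each line. IC50 derived. Adriamycin (ADR) included as positive control.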
For orientation: Formazan colour is commonly taken as a measure of viable cells.

Assay [2] concerns Bel-7402. Put plainly: Cytotoxicity against human Bel7402 cells after 72 hrs by MTT assay. Format: functional, cell-based. The following applies: Bel-7402, 72 h. Put shortly:
as §1

Assay [3] has as its system K562. Put plainly: Cytotoxicity against human K562 cells after 72 hrs by SRB assay. Format: functional, cell-based. The following applies: K562, 72 h. An outline of the steps: as §1
A general note: The SRB assay estimates cell density from bound dye.

The test system of assay [4] is Bel-7402. Put plainly: Cytotoxicity against human Bel7402 cells after 72 hrs by SRB assay. Format: functional, cell-based. The following applies: Bel-7402, 72 h. An outline of the steps:
as §1

The test system of assay [5] is A549. Put plainly: Cytotoxicity against human A549 cells after 72 hrs by SRB assay. Format: functional. Put shortly:
as §1

Assay [6] concerns A549. Put plainly: Cytotoxicity against human A549 cells after 72 hrs by MTT assay. In kind it is functional, cell-based. The following applies: A549, 72 h. Put shortly:
as §1

Usually IC50 stands for the concentration needed to halve the response being measured. `COc1cccc2c1C(=O)c1c(O)c3c(c(O)c1C2=O)C[C@@](O)(C(=O)CO)C[C@@H]3O[C@H]1C[C@H](N)[C@H](O)[C@H](C)O1` [DOXORUBICIN]: the IC50 in the assay on K562 [1] amounted to 0.011 µg/mL (≈ 0.0202 µM); in the assay with Bel-7402 [2] it was 0.01 µg/mL (≈ 0.0184 µM); in the assay with K562 [3], 0.011 µg/mL (≈ 0.0202 µM); in the assay with Bel-7402 [4] it was 0.01 µg/mL (≈ 0.0184 µM); in the assay on A549 [6], 0.025 µg/mL (≈ 0.046 µM). Besides, the IC with A549 [5] was determined as 0.025 µg/mL.
For `CC1=CC[C@@H]([C@@H](C)[C@]2(O)CC[C@@]3(C)[C@@H]4CC[C@H]5C(C)(C)O[C@@H]6CC(=O)O[C@@]65C[C@@]4(O)CC[C@@]32C)OC1=O` [KADCOCCILACTONE A], the IC50 in the assay with K562 [1] was over 100 µg/mL; with Bel-7402 [2], 36.4 µg/mL (≈ 70.5 µM); in the assay with K562 [3], over 100 µg/mL; with Bel-7402 [4] it was 36.4 µg/mL (≈ 70.5 µM); in the assay on A549 [6], over 100 µg/mL. In addition, the IC in the assay with A549 [5] is over 100 µg/mL.
As to `CC1=CC[C@@H]([C@@H](C)[C@@H]2CC[C@]3(O)[C@@H]4CC[C@H]5C(C)(C)O[C@@H]6CC(=O)O[C@@]65C[C@@]4(O)CC[C@]23C)OC1=O` [KADCOCCILACTONE B], the concentration for half-maximal inhibition (IC50) in the assay with K562 [1], in the assay with Bel-7402 [2], with K562 [3], in the assay with Bel-7402 [4] and in the assay on A549 [6] was over 100 µg/mL throughout. The IC with A549 [5] is over 100 µg/mL.
Take `CC1=CC[C@@H]([C@@H](C)[C@@H]2CC[C@@]3(CO)[C@@H]4CC[C@H]5C(C)(C)O[C@@H]6CC(=O)O[C@@]65C[C@@]4(O)CC[C@]23C)OC1=O` [KADCOCCILACTONE C]: the half-inhibitory concentration (IC50) in the assay on K562 [1] was 53.3 µg/mL (≈ 103 µM); with Bel-7402 [2], over 100 µg/mL; in the assay with K562 [3], 53.3 µg/mL (≈ 103 µM); in the assay on Bel-7402 [4] it was over 100 µg/mL; in the assay with A549 [6] it was over 100 µg/mL. Moreover, the IC in the assay with A549 [5] was over 100 µg/mL.
Turning to `CC1=CC[C@@H]([C@@H](C)[C@@H]2CC=C3[C@@H]4CC[C@H]5C(C)(C)O[C@@H]6CC(=O)O[C@@]65C[C@@]4(OC=O)CC[C@@]32C)OC1=O` [KADCOCCILACTONE D], the IC50 in the assay on K562 [1], with Bel-7402 [2], in the assay on K562 [3], in the assay on Bel-7402 [4] and in the assay with A549 [6] was over 100 µg/mL each time. Moreover, the IC with A549 [5] was over 100 µg/mL.
On to `CC1=C[C@@H]([C@@H](O)[C@@H](C)[C@H]2CC=C3[C@@H]4CC[C@H]5C(C)(C)O[C@@H]6CC(=O)O[C@@]65C[C@@]4(O)CC[C@@]32C)OC1=O` [KADCOCCILACTONE E], for which the half-inhibitory concentration (IC50) in the assay on K562 [1], with Bel-7402 [2], in the assay on K562 [3], with Bel-7402 [4] and in the assay on A549 [6] was over 100 µg/mL each time. The IC in the assay on A549 [5] is over 100 µg/mL.
For the compound `CC(=O)O[C@H]1CC([C@H](C)[C@H](O)[C@@H]2C[C@H](C)C(=O)O2)=C2CC[C@]3(O)C[C@]45OC(=O)C[C@@]4(O)OC(C)(C)[C@@H]5CC[C@H]3[C@]21C` [KADCOCCILACTONE F], the IC50 in the assay with K562 [1], in the assay with Bel-7402 [2], in the assay with K562 [3], in the assay with Bel-7402 [4] and with A549 [6] was over 100 µg/mL in each case. The IC in the assay on A549 [5] is over 100 µg/mL.
As to `CC1=C[C@@H]([C@@H](O)[C@@H](C)[C@]23CC[C@@]4(CO2)[C@@H]2CC[C@H]5C(C)(C)O[C@@H]6CC(=O)O[C@@]65C[C@@]2(O)CC[C@@]43C)OC1=O` [KADCOCCILACTONE G], the half-maximal inhibitory concentration (IC50) in the assay on K562 [1], in the assay with Bel-7402 [2], in the assay on K562 [3], with Bel-7402 [4] and in the assay with A549 [6] was over 100 µg/mL each time. For the same compound, in the assay with A549 [5], the IC is over 100 µg/mL.
On to `CC(=O)O[C@@H]1C[C@H]2C(C)(C)O[C@@H]3CC(=O)O[C@@]32C[C@@]2(O)CC[C@]34O[C@H](C5CC(C)C(=O)O5)[C@@H](C)[C@H]3C[C@H](O)[C@]4(C)[C@H]12` (stereo partly drawn) [KADCOCCILACTONE H], for which the half-maximal inhibitory concentration (IC50) with K562 [1], with Bel-7402 [2], in the assay with K562 [3], in the assay with Bel-7402 [4] and with A549 [6] was over 100 µg/mL in each case. The compound also had an IC in the assay on A549 [5] of over 100 µg/mL.
Regarding `CC(=O)O[C@H]1C[C@@H]2[C@H](C)[C@@H](C3CC(C)C(=O)O3)O[C@@]23CC[C@]2(O)C[C@]45OC(=O)C[C@H]4OC(C)(C)[C@@H]5C[C@@H](O)[C@H]2[C@@]13C` (stereo partly drawn) [KADCOCCILACTONE I], the IC50 in the assay with K562 [1], in the assay with Bel-7402 [2], in the assay with K562 [3], in the assay on Bel-7402 [4] and with A549 [6] was over 100 µg/mL throughout. In the assay on A549 [5], this compound displayed an IC of over 100 µg/mL.
As for `CC1=CC([C@H]2O[C@@]34[C@H](C[C@@H]5O[C@@]53[C@@H]3[C@H](O)C[C@H]5C(C)(C)O[C@@H]6CC(=O)O[C@@]65C[C@@]3(O)C[C@@H]4O)[C@@H]2C)OC1=O` (stereo partly drawn) [KADCOCCILACTONE J], the IC50 in the assay with K562 [1], in the assay with Bel-7402 [2], in the assay with K562 [3], with Bel-7402 [4] and in the assay with A549 [6] was over 100 µg/mL throughout. In the assay on A549 [5], the IC is over 100 µg/mL.
For the compound `CC(=O)O[C@@H]1C[C@]2(C)[C@@H]([C@H](C)[C@H]3CC=C(C)C(=O)O3)CC[C@@]2(C)CCC[C@H]2C(C)(C)O[C@@H]3CC(=O)O[C@@]32CC1=O` [KADSUPHILACTONE A], the IC50 in the assay on K562 [1] is 50.3 µg/mL (≈ 90 µM); in the assay on Bel-7402 [2], over 100 µg/mL; in the assay on K562 [3] it was 50.3 µg/mL (≈ 90 µM); with Bel-7402 [4], over 100 µg/mL; in the assay on A549 [6], 96.6 µg/mL (≈ 173 µM). In the assay on A549 [5], this compound showed an IC of 96.6 µg/mL.
Consider `CC1=C[C@H]([C@H](O)[C@H](C)[C@@H]2C[C@H]3O[C@]34[C@@H]3CC[C@@H]5C(C)(C)O[C@H]6CC(=O)O[C@]65C[C@]3(O)CC[C@@]24C)OC1=O` [MICRANDILACTONE B], for which the IC50 in the assay on K562 [1], in the assay with Bel-7402 [2], in the assay on K562 [3], with Bel-7402 [4] and in the assay on A549 [6] was over 100 µg/mL in each case. Moreover, in the assay with A549 [5], the IC was over 100 µg/mL.
